HIV Env fusion: inhibitors of HIV-1 Env-driven cell-cell fusion, primary screen, HeLa-JRFL effector, CEM21 target cells, luciferase; inhibition, % at 12.3 µM; 1.1% of 360,000 active; AID 651610, 2012;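 active = mean replicate inhibition score of at least 50 and every replicate individually at or above 50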
miR-122 sensor: miR-122 Renilla sensor signal increase in Huh7, primary screen, miR-122 inhibitor project, cell-based, single point, plate reader. Huh7 miR-122 Renilla luciferase sensor, 48 h; neutral wells = 0, positive control = 100. activation (reporter increase), % at 12.5 µM. 0.3% of 340,000 active. AID 602342, 2012;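 active = mean replicate activation score at least 90 and every replicate individually at or above 90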;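 note: higher luciferase means less miR-122 activity so hits act as miR-122 inhibitors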
GSIS activator: GLuc luminescence reporter in INS-1E cells, primary screen for activators of glucose-dependent secretion of insulin; INS-1E GLuc reporter insulin secretion, 2-3 h; activation, % at 16.6 µM; 0.61% of 370,000 active; AID 743287, 2014;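 active = lowest replicate activation of at least 40%, so every replicate reaches that level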
Cneo AK release: Cryptococcus neoformans cell lysis inducers, primary screen, AK release luminescence, single concentration | C. neoformans lysis, adenylate kinase release luminescence, 4 h; normalised: neutral wells 0, clomiphene wells 100 | lysis activity, % at 15 µM | 0.2% of 360,000 active;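 active = mean lysis activity across replicates of at least 80%, whatever share of replicates individually reach that level; inactive = mean lysis activity below 80%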
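Material – log-phase Cryptococcus neoformans yeast cells · Input – 5 × 10^6 yeast cells/mL · Medium – fresh YPD growth medium · Doses – single compound concentration per well · Timing – static 4 h at 37 °C with compound, 1 h detection · Detection – adenylate kinase release luminescence · Read-out – signal increase indicating cell lysis · Control set – Clomiphene as positive lysis control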
Rtt109 Vps75: inhibitors of C. albicans Rtt109/Vps75 HAT, primary screen, biochemical, ThioGlo CoA-SH fluorescence, plate reader; inhibition, % at 34.9 µM; 0.16% of 330,000 active; Histone acetyltransferase RTT109 (Candida albicans (strain SC5314 / ATCC MYA-2876)), …; purified Rtt109/Vps75, 4 h; AID 540336, 2011;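 active = inhibition of at least 50% in every replicate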
dFosB activator: activators of delta FosB homodimer, primary screen, biochemical, fluorescence polarization, TAMRA-CDK5 oligo, single point | activation, % at 25 µM | Protein FosB (Mus musculus), P13346 | 0.99% of 340,000 active | purified delta FosB; percent of positive-control signal above neutral wells | AID 493131, 2011;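 active = mean activation above about 17%, with every replicate also reaching it, limit read from the data, passing the limit was not always enough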
Target sequence (P13346 whole entry, looked up): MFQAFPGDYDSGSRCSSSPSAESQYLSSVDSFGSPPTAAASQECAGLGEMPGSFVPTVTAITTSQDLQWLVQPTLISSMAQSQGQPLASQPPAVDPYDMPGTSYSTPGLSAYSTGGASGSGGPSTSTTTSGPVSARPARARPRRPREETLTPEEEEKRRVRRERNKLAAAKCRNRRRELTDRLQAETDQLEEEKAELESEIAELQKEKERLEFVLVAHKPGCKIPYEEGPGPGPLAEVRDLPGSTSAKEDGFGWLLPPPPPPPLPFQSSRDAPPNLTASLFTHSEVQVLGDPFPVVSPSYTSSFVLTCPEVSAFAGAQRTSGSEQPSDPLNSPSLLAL
A number is an active result. This is a sample that favours compounds with a hit; in the whole collection about 2.4% have one here.

What do the screens show for `COc1cc(OC)c(OC)cc1CCC(C)NC(=O)Cc1ccccc1` (stereo not given)?
HIV Env fusion: inactive; GSIS activator: 44; Cneo AK release: inactive; Rtt109 Vps75: inactive; dFosB activator: inactive

Results for CC(C)NC(=O)N1C[C@@H]2C(c3ccccc3)[C@H](C1)N2Cc1ccc(F)cc1 (stereo not given in full) ?
GSIS activator: inactive

What do the screens show for `O=S(=O)(c1ccccc1Cl)N1CCCC1c1nc(-c2ccc(Cl)cc2)no1` (stereo not given)?
HIV Env fusion: 82.4; miR-122 sensor: inactive; Cneo AK release: inactive; Rtt109 Vps75: inactive; dFosB activator: inactive

Results for Cc1ccccc1S(=O)(=O)N1CC(=O)N2[C@@H](CO)[C@H](c3ccc(C#CCC4CCCC4)cc3)[C@@H]2C1 ?
GSIS activator: 43

What do the screens show for `COc1ccc(CNC(=O)Nc2cccc(Cl)c2)cc1`?
miR-122 sensor: inactive; Cneo AK release: inactive; Rtt109 Vps75: inactive; dFosB activator: 24

What do the screens show for `C/C=C/c1ccc([C@@H]2[C@@H](CO)N(C(C)=O)[C@@H]2CNC(=O)CC2CC2)cc1`?
miR-122 sensor: inactive; GSIS activator: inactive; Cneo AK release: inactive

How did C[C@@H]1CN([C@H](C)CO)C(=O)c2cc(NC(=O)CCC(F)(F)F)ccc2O[C@@H](C)CCCCO[C@@H]1CN(C)C(=O)Cc1ccccc1 do in these assays?
HIV Env fusion: inactive; miR-122 sensor: inactive; GSIS activator: inactive; Cneo AK release: inactive

How did O=C(CCN1CCN(Cc2ccccc2)CC1)Nc1ccc(OCc2ccccc2)cc1 do in these assays?
HIV Env fusion: 58.9; miR-122 sensor: inactive; Cneo AK release: inactive; Rtt109 Vps75: inactive; dFosB activator: inactive

Results for CN(C)/C=N/c1c(C#N)cnn1-c1ccccc1 ?
GSIS activator: inactive; Cneo AK release: inactive; Rtt109 Vps75: inactive; dFosB activator: inactive

How did COc1cc2c(cc1OC)-c1cc(Nc3ccccc3)nc(=O)n1CC2 do in these assays?
HIV Env fusion: inactive; miR-122 sensor: inactive; Cneo AK release: inactive; Rtt109 Vps75: inactive; dFosB activator: inactive

Results for CNC[C@@H]1OCCCC[C@H](C)Oc2ccc(NS(=O)(=O)c3ccc(OC)cc3)cc2C(=O)N([C@H](C)CO)C[C@H]1C ?
HIV Env fusion: inactive; miR-122 sensor: inactive; GSIS activator: inactive

How did Cc1csc(CNc2ncnc3ccc(-c4ccc5c(c4)OCCO5)cc23)c1 do in these assays?
HIV Env fusion: inactive; miR-122 sensor: inactive; GSIS activator: inactive; Cneo AK release: inactive; Rtt109 Vps75: inactive; dFosB activator: inactive

What do the screens show for `O=C1CC(C(=O)N(CC2CCCO2)C(C(=O)NC2CCCCC2)c2ccncc2)CS1` (stereo not given)?
HIV Env fusion: 77.6; miR-122 sensor: inactive; GSIS activator: inactive; Cneo AK release: inactive; Rtt109 Vps75: inactive; dFosB activator: inactive

How did CCOc1ccc2ccccc2c1/C=N/n1cncn1 do in these assays?
HIV Env fusion: inactive; miR-122 sensor: inactive; GSIS activator: inactive; Cneo AK release: inactive; Rtt109 Vps75: inactive; dFosB activator: inactive

How did C[C@@H](O)C#Cc1ccc([C@H]2[C@H](CO)N3CCCCN(CC4CC4)C[C@@H]23)cc1 do in these assays?
miR-122 sensor: inactive; GSIS activator: inactive; Cneo AK release: inactive

Results for CC(/C=N/NC(=O)c1cccc([N+](=O)[O-])c1)=C\c1ccccc1 ?
HIV Env fusion: inactive; miR-122 sensor: inactive; GSIS activator: 49; Cneo AK release: inactive; Rtt109 Vps75: inactive; dFosB activator: inactive

What do the screens show for `O=C(C[C@H]1C=C[C@@H](NC(=O)c2ccccc2)[C@@H](CO)O1)NCCc1ccncc1`?
HIV Env fusion: inactive; GSIS activator: inactive; Cneo AK release: inactive

Results for NC(=O)Cn1cc(/C=N\NS(=O)(=O)c2ccc(Cl)cc2)c2ccccc21 ?
HIV Env fusion: inactive; miR-122 sensor: 127.8; GSIS activator: inactive; Cneo AK release: inactive; Rtt109 Vps75: inactive; dFosB activator: inactive
